Most compounds without a hit are left out; they make up all but 5.6% or so of the library.
aDG glyco act – increases alpha dystroglycan glycosylation | Pro5-aDG cells, alpha-DG glycosylation AlphaScreen (IIH6); 0% Pro5, 100% B10-LARGE cell signal | activation, % at 10 µM | 360,000 tested, 0.22% active | AID 624168;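 active = activation of at least 8% versus controls, or a plate z-score of at least 8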;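 also: Pro5 are CHO cells carrying HIG-tagged alpha-DG that lacks glycosylation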
XBP1 UPR activ – adaptive UPR (XBP1) activation; CHO-XBP1 luciferase reporter, IRE1-XBP1 UPR activation, luminescence; percent of tunicamycin response, DMSO as zero; activation, % at 20 µM; 330,000 tested, 0.33% active;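 active = versus positive control, 20 µM dose yields 30% or more activation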;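 also: 100% = tunicamycin at 10 µg/mL and 0% = DMSO only wells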
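Test system: CHO-XBP1 luciferase reporter cells | Buffer or medium: Serum-containing F12 medium, 10% FBS | Schedule: 6 h compound exposure at 37 °C, 5% CO2 | Detection: Steady-Glo luciferase glow luminescence, 10 min after reagent addition | Read-out basis: Activation, % of tunicamycin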
MPTP block – inhibitors of mitochondrial permeability transition pore. 360,000 tested, 1.4% active. isolated mouse mitochondria, Ca2+ swelling absorbance, 30 min. inhibition, % at 10 µM;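 active = inhibition of 50% or more, scaled per plate between neutral and stimulator controls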;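 also: 0% = DMSO wells given calcium and 100% = 1 mM EGTA wells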
GRIN3A LBD mod – modulates the human NR3A ligand-binding domain | NR3A LBD differential scanning fluorimetry, Tm shift; 0% = protein alone, 100% = glycine-bound protein | Tm shift relative to glycine control, % at 25 µM | 340,000 tested, 2.5% active | AID 1259313;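 active = melting temperature shift of at least 10% of the positive control shift, at one fixed dose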
CHOP inhibitor – blocks CHOP induction under ER stress; CHO-K1 CHOP-promoter luciferase, tunicamycin-induced, 15-18 h; inhibition, % at 10 µM; 220,000 tested, 3.8% active;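 active = compounds that reduced the stress-induced luciferase reporter signal by more than about 70% of percent inhibition, limit read from the data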;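 also: 0% = tunicamycin plus vehicle and 100% = wells without tunicamycin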
CHOP UPR activ – apoptotic UPR (CHOP) activation | CHO-CHOP luciferase reporter, luminescence; percent of tunicamycin response over DMSO baseline | activation, % at 10 µM | 330,000 tested, 0.34% active | AID 449763;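 active = at 10 µM dose, activation of 40% or more, normalized to positive control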;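 also: 100% = tunicamycin at 10 µg/mL and 0% = DMSO alone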
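Evaluation: % reporter activation, DMSO baseline versus tunicamycin full activation; System: CHO-CHOP luciferase reporter cell line; Input: 500 cells/well; Incubation: 6 h compound treatment, 37 °C; Measured by: Steady-Glo luciferase luminescence; Dosing: one dose, 10 µM in 0.5% DMSO; Buffer or medium: F12 medium, 10% FBS; Benchmarks: positive tunicamycin 10 µg/mL, negative DMSO alone.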
MPTP counter – membrane potential counter-screen of mitochondrial pore inhibitors; shares compounds with MPTP block; isolated mitochondria, Rhodamine 123 fluorescence; inhibition, % at 10 µM; 5,000 tested, 78% active; AID 624504; in the data active = inhibition above about 22%;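 also: 0% = DMSO vehicle and 100% = positive control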
MPTP abs DR – MPTP inhibition, dose response swelling confirmation; 780 tested, 58% active; IC50, µM; isolated mitochondria swelling, absorbance; shares compounds with MPTP block; in the data active = IC50 below about 20 µM
MPTP counter DR – active in counter-screen for permeability transition pore inhibitors; shares compounds with MPTP block; isolated mitochondria counterscreen, fluorescence read-out; IC50, µM; 780 tested, 49% active; AID 651564; in the data active = IC50 below about 80 µM
* = called active by the depositor; i = inactive; · = not tested or not shown.

SMILES | aDG glyco act | XBP1 UPR activ | MPTP block | GRIN3A LBD mod | CHOP inhibitor | CHOP UPR activ | MPTP counter | others
COC(=O)C1=C(C(=O)OC)[C@@H]2N(C)c3ccc(OC)cc3[C@@]23C[C@@H](C(=O)OC)N(S(=O)(=O)c2ccc(OC)cc2)C3=N1 | 0 | -3 | 1 | 1 | -10 | 1 | ·
Cc1ccc(S(=O)(=O)c2cc3ccccc3nc2N)cc1 | 0 | 1 | 0 | 1 | 17 | -1 | ·
Fc1ccc(CSc2ccc(-c3cccs3)nn2)cc1 | 0 | 2 | 2 | 1 | -19 | 3 | ·
COc1ccccc1CNc1nc(NCCOc2ccccc2Cl)c2sccc2n1 | 1 | · | 50* | · | · | · | 92*
C=C(C)Cn1c(SCC(=O)N/N=C/c2c(O)ccc3ccccc23)nc2ccccc2c1=O | 0 | -2 | 66* | -2 | 19 | 3 | 56*
Cc1ccc2nc(SCc3nc4c(cnn4-c4ccccc4)c(=O)[nH]3)[nH]c2c1 | 2 | 4 | 73* | -2 | 73* | 4 | 85*
CC1Cc2ccccc2N1CC(=O)c1c(N)n(Cc2ccccc2)c(=O)n(C)c1=O (stereo unspecified) | 1 | -2 | 2 | -1 | 60 | 1 | ·
Clc1ccc2[nH]cc(-c3nnnn3-c3ccccc3)c2c1 | 0 | 3 | 76* | 5 | 37 | -1 | 82*
COc1ccccc1OCCNC(=O)C1CC(=O)N(c2ccc3c(c2)OCCO3)C1 (stereo unspecified) | 0 | 1 | -2 | 2 | · | 2 | ·
CCN1CCN(c2nc3ccccc3nc2C(C#N)C(=O)OC2CCCCC2)CC1 (stereo unspecified) | -1 | · | -3 | 3 | -26 | · | ·
COc1ccc(OC)c(N(CCN2C(=O)c3ccccc3C2=O)C(=O)C2CCC(=O)C2C)c1 (stereo unspecified) | 0 | · | -1 | · | · | · | ·
C=C(C)Cn1c(CN(C)Cc2ccccc2)nc2c1c(=O)n(C)c(=O)n2C | 1 | -3 | 2 | 2 | · | -2 | ·
O=C1c2cccc3cccc(c23)C(=O)N1CC1CCN(CC(O)COc2ccc3ccccc3c2)CC1 (stereo unspecified) | 2 | 2 | 89* | -5 | · | 0 | 99*
O=C(/C=C/c1ccc(Cl)cc1Cl)NCCSc1ccccc1 | 0 | -1 | 96* | 7 | 26 | 0 | 92*
Cc1nn(C)c(C)c1NC(=O)Nc1cccc(C(F)(F)F)c1 | 0 | -5 | 72* | -2 | -14 | -1 | 54*
O=C(Nc1nc(-c2cccs2)c(C(=O)C(F)(F)F)s1)c1ccccc1 | 0 | 3 | 88* | 6 | 21 | 3 | 98*
Cc1cccc(C)c1NC(=S)Nc1ccc(Cl)c(Cl)c1 | 0 | -2 | 98* | -1 | 13 | -2 | 97*
O=C(Nc1ccncc1)Nc1cccc(C(F)(F)F)c1 | 0 | -4 | 81* | 14* | · | 0 | 99*
CC1CCCCN1C(=O)Cn1c(=O)oc2cc(S(=O)(=O)N3CCCC3)ccc21 (stereo unspecified) | 0 | -4 | 1 | 2 | · | -1 | ·
CN1/C(=C\C(=O)C[n+]2ccc3ccccc3c2)C(C)(C)c2ccccc21 | 0 | 0 | 1 | 1 | 3 | 2 | ·
O=C(CN1C(=O)NC2(CCCC2)C1=O)Nc1nc(-c2ccccc2)cs1 | 0 | -1 | 1 | -1 | · | 0 | ·
Nc1cc(Cl)ccc1Oc1ccccc1 | 0 | 4 | -2 | 0 | 37 | -2 | ·
COc1ccc(Nc2ncnc3ccc(C)cc23)cc1 | 0 | -5 | 0 | 1 | · | 1 | ·
Cc1nn(-c2ccccc2)c(N2CCCC2)c1/C=N/NC(=O)c1cc2ccccc2cc1O | 0 | -1 | 97* | 9 | 6 | -1 | 70*
COc1c2c(c(C)c3c1C(=O)OC3)O[C@@]1(C)CC[C@@]3(O)C(C)(C)OC(=O)CC[C@]3(C)[C@H]1C2 | 0 | -1 | 0 | -3 | -24 | -1 | ·
SMILES | aDG glyco act | XBP1 UPR activ | MPTP block | GRIN3A LBD mod | CHOP inhibitor | CHOP UPR activ | MPTP counter | others
COc1ccc2[nH]c3c(=O)n(CCN4CCOCC4)cnc3c2c1 | 0 | 2 | 0 | 1 | -11 | 1 | ·
CC(C)(C)[C@H]1CCC(=O)N([C@H](CN=[N+]=[N-])Cc2ccccc2)CC1 | 0 | -2 | 0 | 0 | · | -3 | ·
CCN(CC)S(=O)(=O)c1ccc2oc(SCC3CN=C(c4ccc(OC)cc4)S3)nc2c1 (stereo unspecified) | 1 | -1 | 56* | 1 | 19 | 2 | 10 | MPTP abs DR=17*;MPTP counter DR=12*
CN1CCCC1CCOC(C)(c1ccccc1)c1ccc(Cl)cc1 (stereo unspecified) | 0 | · | 81* | -3 | 1 | · | -11 | MPTP abs DR=6.1*;MPTP counter DR=>80
CC1CCN(C(=O)N2c3ccccc3Sc3ccccc32)CC1 | 0 | -4 | 65* | -4 | -3 | 2 | 34*
CCOc1ccc(S(=O)(=O)Nc2ccc(C(=O)NCC(c3ccco3)N3CCCCC3)cc2)cc1 (stereo unspecified) | 0 | 2 | 2 | · | · | -2 | ·
CC(=O)OC1C2CCC1C([N+]1(C)CCCCC1)CC2 (stereo unspecified) | 0 | 0 | -1 | 0 | -13 | -1 | ·
CC(CC12CC3CC(CC(C3)C1)C2)NCc1ccccc1O (stereo unspecified) | 2 | -7 | 27 | 2 | · | 0 | ·
COc1ccc(Cl)cc1N(C(=O)Nc1cccc(Cl)c1)C1=NCC(C)S1 (stereo unspecified) | 1 | 0 | 92* | -3 | -10 | 1 | 89*
COc1ccc(NC(=O)c2cccc(S(=O)(=O)NCc3ccccc3)c2)cc1S(N)(=O)=O | 0 | -1 | -1 | -2 | · | -1 | ·
COc1cc(/C=N/NC(=O)c2cccc(C(=O)N/N=C/c3ccc(O)c(OC)c3)n2)ccc1O | 0 | -3 | -1 | -2 | · | -1 | ·
N#CC1=C(N)SC(N)=C(C#N)C1CCc1ccccc1 | 0 | -1 | 96* | 3 | 8 | 0 | 67*
N#Cc1cccc(NC(=O)Nc2cccs2)c1 | 0 | -1 | 86* | 6 | 24 | 1 | 106*
O=C(NC1CCCCCCC1)c1cc(COc2ccc3ncccc3c2)on1 | 2 | · | 102* | -10 | 81* | · | 99*
O=[N+]([O-])c1cc(C(F)(F)F)ccc1NCCCCNS(=O)(=O)c1ccc2ccccc2c1 | 0 | -3 | 91* | 5 | 83* | -1 | 79*
CCOc1ccc(C(=O)Nc2sc3c(c2C(=O)OC)CC(C)(C)NC3(C)C)cc1 | 1 | 2 | 85* | -1 | -11 | 1 | 2 | MPTP abs DR=20*;MPTP counter DR=>80
Cn1nnnc1SC1CC(=O)N(c2ccccc2)C1=O (stereo unspecified) | 0 | 0 | 18 | 1 | -6 | 1 | ·

Assay outcomes deposited in PubChem BioAssay by several laboratories.
